Blank lines part the entries; values can stand above or below the molecule they belong to. Where a SMILES comes first, the peptide text is derived from it. The star is where a group is joined. FITC = O=C1OC2(c3ccc(O)cc3Oc3cc(O)ccc32)c2ccc(NC(=S)*)cc21
What was measured:
CCL18 = assay: Fluorescence polarization assay, CCL18; assay type: binding; conditions: BK1.1FITC 50 nM, chemokine 1 μM, compared with negative control CXCL1
In short: (§1)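 Polarization read with FITC filters, gain set at 35 mP on a peptide-only well, and converted to anisotropy, A = 2P/(3 − P). CXCL1 negative control. Two technical, three biological replicates. One-way ANOVA with Sidak's correction.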

CCL8 = target: T1, CCL8 (Homo sapiens, UniProt P80075); assay: Fluorescence polarization assay, CCL8; assay type: binding; conditions: fluorescent peptide 50 nM, CCL8 1 μM, 30 min, compared with scrambled control
T1 sequence (P80075 24-99): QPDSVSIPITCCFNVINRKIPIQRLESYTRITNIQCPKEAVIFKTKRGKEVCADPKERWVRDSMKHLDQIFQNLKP
In short: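 Polarization read with FITC filters, gain set to 35 mP on a peptide-only well, and converted to anisotropy A = 2P/(3 − P). Two technical × three biological replicates. Scrambled FITC peptide as negative control; one-way ANOVA with Sidak's correction.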

CCL7 = assay: Fluorescence polarization assay, CCL7; assay type: binding; conditions: BK1.1FITC 50 nM, chemokine 1 μM, compared with negative control CXCL1
In short: as §1

[1] = target: EVA1(P672_(22-32)) hybrid protein (not stated | Rhipicephalus pulchellus); assay: BLI
human CCL8-647 (human) = human CCL8-647 (human) (UniProt P80075); assay: flow cytometry on cells
human CCL2-647 (human) = human CCL2-647 (human) (UniProt P13500); assay: flow cytometry on cells
human CCL2-647 (human), sequence (P13500 24-99): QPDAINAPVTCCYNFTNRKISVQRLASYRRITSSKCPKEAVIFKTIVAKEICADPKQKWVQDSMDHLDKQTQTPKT

[2] = target: C–C motif chemokine ligand 8 (CCL8) (human) (UniProt P80075)
[3] = target: T2, C–C motif chemokine ligand 8 (CCL8) (human), P80075; assay: native MS; conditions: remark: other sources report otherwise
T2 chain: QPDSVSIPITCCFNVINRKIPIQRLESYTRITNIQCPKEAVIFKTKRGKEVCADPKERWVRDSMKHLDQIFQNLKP

P672–CCL8 complex = assay: Hydrogen–deuterium exchange MS of the P672–CCL8 complex; conditions: complex versus free CCL8; 5 s, 30 s, 5 min, 60 min; triplicate

Molecule: C–C motif chemokine ligand 8 (CCL8) (from UniProt P80075 24-99)
Kd [1]: 490 nM

Molecule: evasin EVA-P672 (natural protein)
IC50 (human CCL8-647 (human)): 21 nM
IC50 (human CCL2-647 (human)): 21 nM
IC50 of inhibition of CCL8-induced THP-1 cell migration [2]: 2.6 nM

Continued, in another order:

change in anisotropy upon incubation with CCL8 (CCL8): displayed an increase in anisotropy
Molecule: CC(C)[C@H](NC(=O)[C@@H]1CCCN1C(=O)[C@H](CCCCN)NC(=O)[C@H](Cc1ccccc1)NC(=O)[C@H](Cc1ccccc1)NC(=O)[C@H](CC(=O)O)NC(=O)[C@H](CCC(=O)O)NC(=O)[C@H](Cc1ccc(O)cc1)NC(=O)[C@H](CC(=O)O)NC(=O)[C@H](CCC(=O)O)NC(=O)[C@H](CC(=O)O)NC(=O)[C@H](CCC(=O)O)NC(=S)Nc1ccc2c(c1)C(=O)OC21c2ccc(O)cc2Oc2cc(O)ccc21)C(=O)N[C@H](C(=O)N[C@@H](C)C(=O)N[C@@H](Cc1ccc(O)cc1)C(=O)N[C@@H](Cc1ccccc1)C(N)=O)[C@@H](C)O [BK1.1FITC] ({FITC}-EDEDYEDFFKPVTAYF-NH2)
change in anisotropy with CCL18 (CCL18): significant increases in anisotropy
change in anisotropy with CCL7 (CCL7): significant increases in anisotropy

stoichiometry N [3]: 2
B1: C–C motif chemokine ligand 8 (CCL8), P80075 24-99 (ligand)
chain: QPDSVSIPITCCFNVINRKIPIQRLESYTRITNIQCPKEAVIFKTKRGKEVCADPKERWVRDSMKHLDQIFQNLKP
% relative deuterium uptake (%D), CCL8 Arg18–Ser27 (P672–CCL8 complex): −6 to −18%
